# Assay results from ChEMBL document CHEMBL3244145, “Synthesis and quantitative structure--activity relationships of some antibacterial 3-formylrifamycin SV N-(4-substituted phenyl)piperazinoacethydrazones” (J Med Chem, 1978).
# Calls of active or inactive are those of the source. The rule behind the calls is not given here.
# Columns and labels:
# Staphylococcus aureus = assay: Antimicrobial activity against Staphylococcus aureus 11 by serial dilution method; assay type: functional; details: for MIC: Staphylococcus aureus, 11
# [1] = test system: Mycobacterium tuberculosis; assay: Antimicrobial activity against Mycobacterium tuberculosis H37Rv by agar dilution method; assay type: functional; details: for MIC: Mycobacterium tuberculosis, H37Rv
# In short: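 Agar dilution: the hydrazone is dissolved in warm Middlebrook agar and serially diluted into two quadrants of a quartered dish, with two drug-free quadrants. After cooling, 0.1 mL of M. tuberculosis suspension (McFarland no. 1, set spectrophotometrically) is inoculated. Plates are incubated 14 days at 37 °C under 5% CO2 and scored for colonies. Run in duplicate.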
# Vaccinia virus = assay: Antiviral activity against Vaccinia virus infected in L929 cells assessed as reduction in plaque formation after 3 to 4 days by crystal violet staining method; assay type: functional, organism-based; details: Orthopoxvirus vaccinia
# Bacillus subtilis = assay: Antimicrobial activity against Bacillus subtilis 104 by serial dilution method; assay type: functional; details: for MIC: Bacillus subtilis, 104
# L929 = assay: Cytotoxicity against mouse L929 cells by microscopic analysis; assay type: cell-based
# Clostridium perfringens = assay: Antimicrobial activity against Clostridium perfringens 2 by serial dilution method; assay type: functional; details: for MIC: Clostridium perfringens, 2
# In short: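 Broth MICs were determined by serial dilution of the hydrazones, run in triplicate. Where results differed, the standard deviation of the three determinations is reported.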
# Mycolicibacterium phlei = assay: Antimicrobial activity against Mycobacterium phlei 111 by serial dilution method; assay type: functional; details: for MIC: Mycolicibacterium phlei, 111
SMILES,log(1/C) (Staphylococcus aureus),MIC (Staphylococcus aureus),log(1/C) [1],MIC [1],Activity (Vaccinia virus),log(1/C) (Bacillus subtilis),MIC (Bacillus subtilis),Activity (L929),log(1/C) (Clostridium perfringens),MIC (Clostridium perfringens),log(1/C) (Mycolicibacterium phlei),MIC (Mycolicibacterium phlei)
CO[C@H]1/C=C/O[C@@]2(C)Oc3c(C)c(O)c4c(O)c(c(/C=N/NC(=O)CN5CCN(c6ccccc6)CC5)c(O)c4c3C2=O)NC(=O)/C(C)=C\C=C\[C@H](C)[C@H](O)[C@@H](C)[C@@H](O)[C@@H](C)[C@H](OC(C)=O)[C@@H]1C,7.22,0.057 µg/mL,5.03,8.7 µg/mL,inactive,5.24,5.4 µg/mL,Toxic,8.13,0.007 µg/mL,5.12,7.13 µg/mL
CO[C@H]1/C=C/O[C@@]2(C)Oc3c(C)c(O)c4c(O)c(c(/C=N/NC(=O)CN5CCN(c6ccc([N+](=O)[O-])cc6)CC5)c(O)c4c3C2=O)NC(=O)/C(C)=C\C=C\[C@H](C)[C@H](O)[C@@H](C)[C@@H](O)[C@@H](C)[C@H](OC(C)=O)[C@@H]1C,7.6,0.025 µg/mL,4.74,18 µg/mL,inactive,4.9,12.3 µg/mL,Toxic,8.3,0.005 µg/mL,4.93,11.5 µg/mL
CO[C@H]1/C=C/O[C@@]2(C)Oc3c(C)c(O)c4c(O)c(c(/C=N/NC(=O)CN5CCN(c6ccc(C(C)(C)C)cc6)CC5)c(O)c4c3C2=O)NC(=O)/C(C)=C\C=C\[C@H](C)[C@H](O)[C@@H](C)[C@@H](O)[C@@H](C)[C@H](OC(C)=O)[C@@H]1C,7.49,0.033 µg/mL,5.12,7.5 µg/mL,inactive,5.32,4.8 µg/mL,Toxic,8.7,0.002 µg/mL,5.44,3.63 µg/mL
CO[C@H]1/C=C/O[C@@]2(C)Oc3c(C)c(O)c4c(O)c(c(/C=N/NC(=O)CN5CCN(c6ccc(C#N)cc6)CC5)c(O)c4c3C2=O)NC(=O)/C(C)=C\C=C\[C@H](C)[C@H](O)[C@@H](C)[C@@H](O)[C@@H](C)[C@H](OC(C)=O)[C@@H]1C,7.07,0.082 µg/mL,4.72,18.6 µg/mL,inactive,4.77,16.3 µg/mL,Toxic,8.14,0.007 µg/mL,4.65,21.5 µg/mL
CCc1ccc(N2CCN(CC(=O)N/N=C/c3c4c(O)c5c(O)c(C)c6c(c5c3O)C(=O)[C@@](C)(O/C=C/[C@H](OC)[C@@H](C)[C@@H](OC(C)=O)[C@H](C)[C@H](O)[C@H](C)[C@@H](O)[C@@H](C)/C=C/C=C(/C)C(=O)N4)O6)CC2)cc1,7.57,0.026 µg/mL,4.72,18.6 µg/mL,inactive,5.25,5.5 µg/mL,Toxic,8.51,0.003 µg/mL,5.16,6.75 µg/mL
CO[C@H]1/C=C/O[C@@]2(C)Oc3c(C)c(O)c4c(O)c(c(/C=N/N5CCN(C)CC5)c(O)c4c3C2=O)NC(=O)/C(C)=C\C=C\[C@H](C)[C@H](O)[C@@H](C)[C@@H](O)[C@@H](C)[C@H](OC(C)=O)[C@@H]1C [RIFAMPIN],> 8.07,< 0.007 µg/mL,5.91,1 µg/mL,,6.59,0.21 µg/mL,,8.44,0.003 µg/mL,6.48,0.27 µg/mL
CO[C@H]1/C=C/O[C@@]2(C)Oc3c(C)c(O)c4c(O)c(c(/C=N/NC(=O)CN5CCN(c6ccc(Br)cc6)CC5)c(O)c4c3C2=O)NC(=O)/C(C)=C\C=C\[C@H](C)[C@H](O)[C@@H](C)[C@@H](O)[C@@H](C)[C@H](OC(C)=O)[C@@H]1C,7.46,0.035 µg/mL,5.08,8.4 µg/mL,inactive,5.31,5 µg/mL,Toxic,8.23,0.006 µg/mL,5.22,6.13 µg/mL
CO[C@H]1/C=C/O[C@@]2(C)Oc3c(C)c(O)c4c(O)c(c(/C=N/NC(=O)CN5CCN(c6ccc(Oc7ccccc7)cc6)CC5)c(O)c4c3C2=O)NC(=O)/C(C)=C\C=C\[C@H](C)[C@H](O)[C@@H](C)[C@@H](O)[C@@H](C)[C@H](OC(C)=O)[C@@H]1C,7.74,0.019 µg/mL,4.84,15 µg/mL,inactive,5.32,5 µg/mL,Toxic,8.11,0.008 µg/mL,5.24,6 µg/mL
CO[C@H]1/C=C/O[C@@]2(C)Oc3c(C)c(O)c4c(O)c(c(/C=N/NC(=O)CN5CCN(c6ccc(C(C)C)cc6)CC5)c(O)c4c3C2=O)NC(=O)/C(C)=C\C=C\[C@H](C)[C@H](O)[C@@H](C)[C@@H](O)[C@@H](C)[C@H](OC(C)=O)[C@@H]1C,7.56,0.027 µg/mL,5.04,9 µg/mL,inactive,5.3,4.9 µg/mL,Toxic,8.52,0.003 µg/mL,5.48,3.25 µg/mL
CO[C@H]1/C=C/O[C@@]2(C)Oc3c(C)c(O)c4c(O)c(c(/C=N/NC(=O)CN5CCN(c6ccc(Cl)cc6)CC5)c(O)c4c3C2=O)NC(=O)/C(C)=C\C=C\[C@H](C)[C@H](O)[C@@H](C)[C@@H](O)[C@@H](C)[C@H](OC(C)=O)[C@@H]1C,7.43,0.036 µg/mL,4.91,12 µg/mL,inactive,5.31,4.8 µg/mL,Toxic,8.21,0.006 µg/mL,5.19,6.38 µg/mL
CO[C@H]1/C=C/O[C@@]2(C)Oc3c(C)c(O)c4c(O)c(c(/C=N/NC(=O)CN5CCN(c6ccc(C)cc6)CC5)c(O)c4c3C2=O)NC(=O)/C(C)=C\C=C\[C@H](C)[C@H](O)[C@@H](C)[C@@H](O)[C@@H](C)[C@H](OC(C)=O)[C@@H]1C,7.4,0.038 µg/mL,4.96,10.5 µg/mL,inactive,5.27,5.1 µg/mL,Toxic,8.14,0.007 µg/mL,5.14,7 µg/mL
CO[C@H]1/C=C/O[C@@]2(C)Oc3c(C)c(O)c4c(O)c(c(/C=N/NC(=O)CN5CCN(c6ccc(NC(C)=O)cc6)CC5)c(O)c4c3C2=O)NC(=O)/C(C)=C\C=C\[C@H](C)[C@H](O)[C@@H](C)[C@@H](O)[C@@H](C)[C@H](OC(C)=O)[C@@H]1C,7.22,0.06 µg/mL,4.74,18 µg/mL,inactive,4.92,12 µg/mL,Toxic,8,0.01 µg/mL,4.59,31 µg/mL
